Assay outcomes as filed in PubChem BioAssay.
CHOP inhibitor: inhibitors of CHOP induction in ER stress response | CHO-K1 CHOP-promoter luciferase, tunicamycin-induced, 15-18 h | 220,000 tested, 3.8% active | inhibition, % at 10 µM;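 active means compounds that reduced the stress-induced luciferase reporter signal by more than about 70% of percent inhibition, limit read from the data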;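 further: 0% = tunicamycin plus vehicle and 100% = wells without tunicamycin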
VLA-4 inh: inhibition in a human VLA-4 binding assay; P13612; VLA-4 expressing cells, ligand binding flow cytometry; inhibition, % (about 7 µM as worked out from the volumes in the protocol); 330,000 tested, 0.2% active; in the data active means inhibition above about 50%
XBP1 UPR activ: adaptive UPR (XBP1) activation. CHO-XBP1 luciferase reporter, IRE1-XBP1 UPR activation, luminescence; percent of tunicamycin response, DMSO as zero. activation, % at 20 µM. 330,000 tested, 0.33% active;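 active means versus positive control, 20 µM dose yields 30% or more activation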;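 further: 100% = tunicamycin at 10 µg/mL and 0% = DMSO only wells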
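Assay system: CHO-XBP1 luciferase reporter cells; Schedule: 6 h treatment, 37 °C; Detection: glow luminescence from Steady-Glo reagent; Benchmarks: high control tunicamycin 10 µg/mL final, low control DMSO vehicle only.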
B2AR ag: human beta-2 adrenergic receptor agonism by FAP; 340,000 tested, 0.43% active; response, % (no concentration beside the values); Am2.2-beta2AR cells, FAP receptor internalization, flow cytometry; P07550; AID 504454;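 active means response above a set limit, near 3 SD of response in nonfluorescent compounds, cut at about 42% in these data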
Target sequence (P07550 whole entry, looked up): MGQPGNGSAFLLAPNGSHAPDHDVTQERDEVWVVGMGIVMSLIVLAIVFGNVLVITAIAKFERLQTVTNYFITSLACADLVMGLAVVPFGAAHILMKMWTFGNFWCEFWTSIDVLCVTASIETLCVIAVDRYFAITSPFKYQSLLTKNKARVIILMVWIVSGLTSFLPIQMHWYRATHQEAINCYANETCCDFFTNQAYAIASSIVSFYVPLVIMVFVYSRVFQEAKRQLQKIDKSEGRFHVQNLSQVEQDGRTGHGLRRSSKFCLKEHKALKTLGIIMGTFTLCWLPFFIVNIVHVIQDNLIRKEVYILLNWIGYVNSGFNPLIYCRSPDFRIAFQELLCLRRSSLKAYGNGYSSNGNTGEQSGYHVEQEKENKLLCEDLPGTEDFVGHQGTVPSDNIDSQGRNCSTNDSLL
UPR CHOP act: activators of apoptotic arm of unfolded protein response (CHOP). CHO-CHOP luciferase reporter, UPR activation, luminescence; percent of tunicamycin response over DMSO baseline. activation, % at 10 µM. 330,000 tested, 0.34% active;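 active means at 10 µM dose, activation of 40% or more, normalized to positive control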;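 further: 100% = tunicamycin at 10 µg/mL and 0% = DMSO alone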
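System: CHO-CHOP luciferase reporter cell line; amount: 500 cells/well; buffer or medium: F12 medium containing 10% fetal bovine serum; incubation: 6 h compound exposure at 37 °C after overnight seeding; measured by: luciferase luminescence after 10 min with Steady-Glo reagent; evaluation: % reporter activation, DMSO baseline versus tunicamycin full activation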
Beta2AR ag CP1: activates human beta-2 adrenergic receptor. 1,100 tested, 25% active. shares compounds with B2AR ag. Am2.2-beta2AR cells, FAP surface receptor, flow cytometry; stronger effect = lower value. percent response (surface receptor), % at 10 µM. AID 540358;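 active means surface receptor percent response at or below 58%, roughly 3 SD from nonfluorescent compounds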
FAP fluor counter: flagged in Am2.2 fluorescence counterscreen for beta-2AR agonists. 1,100 tested, under 10 active. calls only at 10 µM. shares compounds with B2AR ag. Am2.2 cells, FAP fluorogen flow cytometry; stronger effect = lower value;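 active means percent response below a set limit in fluorescence channel 1 and below 50% in channel 8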
* hit, by the source's call; i = inactive; . = no result shown; ! = a repeat was not active. Only a selection was taken, and hits are over-represented in it overall.

SMILES	CHOP inhibitor	VLA-4 inh	XBP1 UPR activ	B2AR ag	UPR CHOP act	Beta2AR ag CP1	FAP fluor counter
Cc1ccccc1N1CCN(c2ncnc3c2cnn3Cc2ccc(Cl)cc2)CC1	37.9	0.7	-2.9	43.7*	0.4	98.2	i
O=C(Nc1cccc(-c2nc3ncccc3o2)c1)c1sc2cc(Cl)ccc2c1Cl	3.9	3.4	-0.9	42.4*	2.9	12.3*	i
CC(=O)NNC(=S)NC(=O)C(c1ccccc1)c1ccccc1	39.3	5.2	-0.3	-7.7	0.4	.	.
COc1ccc(Cl)cc1NS(=O)(=O)N1CCOCC1	.	-2.4	-3.8	50.5*	-1.7	118.7	i
Cc1cccc(N2CCN(CCCNC(=O)c3ccc(NC(=O)C4=CSCCO4)cc3)CC2C)c1 (stereo not drawn)	.	5.8	-2.6	-4.0	0.2	.	.
C/C(=N\NC(=O)c1c[nH]c2ccccc12)c1ccc2c(c1)OCO2	-0.4	9.1	3.9	-1.6	0.3	.	.
CC(Sc1nc(-c2ccccc2)cc(C(F)(F)F)n1)C(=O)N1CCCCC1 (stereo not drawn)	38.6	-5.3	-1.7	99.0*	-0.2	10.5*	i
COc1ccc(CCNC(=O)c2cccc(C(=O)NCCc3ccc(OC)cc3)n2)cc1	.	-2.2	-4.4	-5.6	1.0	.	.
O=C(CN1CCCC1c1cccs1)N1CCN(S(=O)(=O)c2ccccc2)CC1 (stereo not drawn)	.	.	1.4	2.6	-0.1	.	.
O=C(Nc1ccc(S(=O)(=O)N2CCCC2)cc1)C1CC(=O)N(CCc2ccc(F)cc2)C1 (stereo not drawn)	.	-17.8	-0.7	-0.2	-0.5	.	.
CC/C(C)=N/NS(=O)(=O)c1ccc(C)c([N+](=O)[O-])c1	-21.3	-6.1	3.0	2.2	0.1	.	.
CCOC(=O)c1ccc(NC(=O)COc2ccc(S(=O)(=O)N3CCCC3)cc2)cc1	28.2	12.8	-7.0	97.8*	-0.4	20.8*	i
CCOC(=O)Cn1nnnc1CN(Cc1ccc(OC)cc1)Cc1cc2cc(CC)ccc2[nH]c1=O	63.7	12.0	2.1	85.9*	-0.4	102.7	i
COc1ccccc1CNC(=O)CN(c1ccc(C)cc1)S(=O)(=O)c1c(C)noc1C	.	25.9	-2.7	15.7	-0.4	.	.
CCOC(=O)CSCC(=O)N1CCC(Cc2ccccc2)CC1	.	0.2	2.0	65.6*	0.7	90.3	i
O=C(Nc1nnc(-c2ccccc2Cl)o1)c1ccc(S(=O)(=O)N2CCCCCC2)cc1	61.4	-4.2	2.9	.	12.9	.	.
CC1CCCC/C1=N\Nc1ccc(S(N)(=O)=O)cc1[N+](=O)[O-] (stereo not drawn)	48.0	15.8	1.5	-7.8	1.3	.	.
C/C(CC(=O)Nc1cccc2c1CCCC2)=N\NC(=O)c1ccccc1N	7.1	-0.9	-1.8	0.9	-0.6	.	.
CCCCCN(C(=O)CCC(=O)OCC(=O)N1CCC(C)CC1)c1c(N)n(CCCC)c(=O)[nH]c1=O	.	0.5	-0.4	-2.9	-2.4	.	.
COc1cc2c(cc1OC)C(c1ccc(-c3cc(Cl)ccc3Cl)o1)=NCC2	84.6*	-0.1	4.2	15.0	-1.1	120.3	i
COc1cccc(OC)c1C(=O)Nc1ccc(NC(=O)c2ccco2)cc1	1.4	-0.6	0.5	-9.7	0.6	98.8	i
O=C(COc1ccc(S(=O)(=O)N2CCCCC2)cc1)Nc1ccccc1F	.	10.4	-7.2	-2.2	1.1	103.5	i
N#CC(C(=O)NCc1ccccc1)c1nc2ccccc2nc1N1CCCC1 (stereo not drawn)	58.0	-10.7	4.3	-32.4	-1.9	.	.
O=C(N/C(=C\c1ccccc1)C(=O)N1CCOCC1)c1ccccc1Cl	.	-5.7	-3.8	1.0	-0.2	.	.
CC(=O)NC(Cc1ccccc1F)C(=O)NC1CCN(C(=O)NCc2ccccc2)CC1 (stereo not drawn)	.	-5.1	-3.8	-4.4	2.0	.	.
SMILES	CHOP inhibitor	VLA-4 inh	XBP1 UPR activ	B2AR ag	UPR CHOP act	Beta2AR ag CP1	FAP fluor counter
O=C(Nc1nnc(SCC(=O)N2CCCC2)s1)C1CC(=O)N(c2ccccc2)C1 (stereo not drawn)	.	-7.8	-0.5	-7.8	0.1	.	.
O=C(COC(=O)C1CC1)Nc1ccc(Cl)cc1Cl	.	-9.4	-2.1	-2.2	1.2	.	.
O=C(CC1SC(=O)NC1=O)Nc1ccc(Cl)cc1 (stereo not drawn)	3.5	-8.6	4.9	-2.2	-2.9	.	.
O=C(Nc1ccc2c(c1)CN(Cc1ccc(CO)o1)CC2)c1ccc(C(F)(F)F)cc1	.	5.0	0.2	-1.2	3.0	.	.
O=C1C=C(NC2CCCC2)CC(c2ccccc2)C1 (stereo not drawn)	17.5	-5.5	1.8	1.6	-1.6	116.9	i
CCCCn1c(SCC(=O)N2CCCC2)nnc1-c1ccccc1	-0.9	11.3	1.3	-3.7	-2.2	.	.
CCOC(=O)c1c(N)sc(-c2ccccc2)c1C	5.0	7.5	6.0	-7.7	0.6	.	.
Cc1ccc(S(=O)(=O)N2CCC(C(=O)Nc3nnc(-c4ccc(F)cc4)s3)CC2)cc1	32.9	-7.1	5.0	65.4*	6.4	102.1	i
O=C(O)CCCCCN1C(=O)/C(=C\c2cn(-c3ccccc3)nc2-c2cccs2)SC1=S	9.1	-10.7	-1.4	5.4	2.8	.	.
Cc1ccc(CN2CC(C(=O)NCCCSc3ccccc3)CC2=O)cc1 (stereo not drawn)	.	10.8	-2.1	-5.1	-0.8	.	.
Clc1ccccc1C(c1ccccc1)(c1ccccc1)n1ccnc1	88.2*!	8.9	-4.6	51.5*	12.2	29.9*	i
CCc1ccc(C(=O)Nc2ccc(S(=O)(=O)Nc3nc(C)cc(C)n3)cc2)o1	30.8	12.0	-5.0	54.0*	-3.7	105.1	i
C/C(=N\NC(=O)c1cccc(S(=O)(=O)N2CCOCC2)c1)c1ccc(O)cc1	.	9.8	2.0	-7.4	1.3	.	.
Cn1c(SC2=CS(=O)(=O)c3ccccc32)nc2ccccc21	.	-3.6	-2.6	73.8*	36.4	75.0	i
O=C(C=Cc1ccccc1)c1cccs1	.	.	.	-0.2	.	.	.
COc1ccc(CCNC(=O)CSc2nc(=O)[nH]c3c2CCC3)cc1OC	.	1.6	-0.1	1.3	7.9	.	.
OC(CNCC1CCCO1)Cn1c2ccccc2c2ccccc21 (stereo not drawn)	48.7	16.5	0.8	2.9	0.8	.	.
COc1ccc(N(C(=O)c2snc(C(N)=O)c2N)C(C(=O)NC2CCCC2)c2ccco2)c(OC)c1 (stereo not drawn)	.	.	0.8	70.0*	0.3	115.7	i
O=C(Nc1ccc(Nc2ccncc2)cc1)c1ccc(Nc2ccnc3ccc([N+](=O)[O-])cc23)cc1	-10.4	.	.	69.3*	.	82.3	i
